High-throughput results: PubChem, several laboratories
CHT allo act – human CHT allosteric activation | Q9GZV3 | CHT-expressing cells, membrane potential dye, choline EC20; stronger effect = higher value; LV-AA mutant CHT in HEK293 cells | B-score at 10 µM | 310,000 tested, 0.49% active | AID 488977;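 active means initial fluorescence not abnormally high and integrated response B-score, plate-corrected, over 3 SD above library mean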
procasp7 counter – activates human procaspase-7, counter-screen for procaspase-3 activators; P55210; recombinant procaspase-7, Ac-DEVD-pNA absorbance 405 nm; D23A/D198A/D206A triple mutant, cannot self-cleave; scale: DMSO 0, 5 µM enzyme 100; activation, % at 8.5 µM; 330,000 tested, 0.093% active;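 active means percent activation above the screen-wide mean plus 3 SD, cut at about 25% in these data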
Target sequence (P55210 whole entry D23A/D198A/D206A): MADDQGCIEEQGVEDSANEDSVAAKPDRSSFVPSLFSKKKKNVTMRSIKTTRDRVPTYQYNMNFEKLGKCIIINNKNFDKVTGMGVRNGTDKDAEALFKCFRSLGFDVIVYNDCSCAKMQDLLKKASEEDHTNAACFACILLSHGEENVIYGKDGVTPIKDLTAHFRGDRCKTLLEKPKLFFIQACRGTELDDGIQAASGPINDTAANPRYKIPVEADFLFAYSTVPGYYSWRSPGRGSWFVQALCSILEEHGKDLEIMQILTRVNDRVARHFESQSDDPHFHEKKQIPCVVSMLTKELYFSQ
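buffer or medium = Zinc-free HEPES/NaCl buffer, pH 7.4 | material = Procaspase-7 triple mutant (PC-7 D3A) | input = 2 µM procaspase-7 mutant as dispensed | signal = Epi-absorbance of released pNA at 405 nm, two timepoints | timing = 1 h preincubation, 2 h reaction | replicates = singlicate compound testing | evaluation = % activation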
CHT inh – inhibits the human high affinity choline transporter | CHT-expressing cells, membrane potential dye, choline response; stronger effect = lower value | B-score at 10 µM | 310,000 tested, 0.86% active | AID 488975;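 active means B-score over 3 SD under the library average, and starting fluorescence ratio not unusually high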;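 further: choline stimulus applied at its EC90 after an EC20 pre-addition; B-score computed on integrated fluorescence ratio after choline addition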
proCasp3 act – procaspase-3 (human) activation. AID 463141. P42574. 330,000 tested, 0.11% active. activation, % at 8.5 µM. recombinant procaspase-3 D3A, Ac-DEVD-pNA absorbance 405 nm;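 active means activation above the mean of all tested compounds plus 3 SD, cut at about 21% in these data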;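 further: 0% = DMSO alone and 100% = DMSO wells spiked with extra 5 µM PC-3 D3A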
Target sequence (P42574 whole entry D9A/D28A/D175A): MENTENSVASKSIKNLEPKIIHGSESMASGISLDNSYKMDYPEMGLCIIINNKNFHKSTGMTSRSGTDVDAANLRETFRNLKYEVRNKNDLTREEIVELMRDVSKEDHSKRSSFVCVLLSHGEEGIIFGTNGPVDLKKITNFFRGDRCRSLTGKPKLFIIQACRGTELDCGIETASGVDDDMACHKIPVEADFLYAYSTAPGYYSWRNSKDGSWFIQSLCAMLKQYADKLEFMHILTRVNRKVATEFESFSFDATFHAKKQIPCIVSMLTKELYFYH
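Evaluation: percent activation relative to control range; Material: Procaspase-3 D3A mutant, all three cleavage aspartates alanine; Compound: single dose, 8.5 µM nominal compound, 0.8% DMSO; Replication: one well per compound; Signal: absorbance at 405 nm, 0 and 120 min; Schedule: 1 h preincubation plus 2 h reaction at 25 °C.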
CHT act confirm – human CHT activation, confirmatory screen | CHT-expressing cells, membrane potential dye fluorescence (FDSS); % of choline EC20–EC90 response window; HEK293 expressing CHT LV-AA mutant; choline added at its EC20 | activation, % at 10 µM | 2,500 tested, 91% active | shares compounds with CHT allo act;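 active means primary screen active, with duplicate mean activation above negative control mean plus 3 SD, cut at about 11% in these data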
HEK293 MP dye – counter-screen for CHT activators: effect in parental HEK293 cells; shares compounds with CHT allo act; membrane potential dye fluorescence (FDSS); measured after EC20 choline addition; ratio readout change at 10 µM, hits read low; 2,500 tested, 62% active;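 active means duplicate-averaged ratio beyond 3 SD from buffer wells, up or down, though filed actives are nearly all decreases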
Numbers without * were called inactive. A selection: hits, their analogues and other compounds. The true share with any hit is near 1.3%.

Results for CCOC(=O)Cn1c2c(c(=N)c3c1CCC3)CCC2 ?
CHT allo act: inactive; procasp7 counter: -3; CHT inh: inactive; proCasp3 act: 13; CHT act confirm: 23*; HEK293 MP dye: -48*

Results for Cc1ccnc2nc(C(=O)Nc3ccc(S(=O)(=O)N4CCCC4)cc3)nn12 ?
CHT allo act: 9.9*; procasp7 counter: 5; CHT inh: inactive; proCasp3 act: 5; CHT act confirm: 27*; HEK293 MP dye: -21*

Results for COc1ccc(N2CCN(C(=O)c3cc(C)oc3C)CC2)cc1 ?
CHT allo act: inactive; procasp7 counter: 7; CHT inh: inactive; proCasp3 act: 1

How did COc1cc2c(cc1OC)CN(C(=O)c1cc(S(=O)(=O)N3CCOCC3)ccc1C)CC2 do in these assays?
CHT allo act: inactive; procasp7 counter: -4; CHT inh: inactive; proCasp3 act: -4

How did N#Cc1cnc2nc(SCc3ccccc3)nn2c1 do in these assays?
CHT allo act: inactive; procasp7 counter: 0; CHT inh: inactive; proCasp3 act: 0

How did O=C(O)C(Nc1nc(C(F)(F)F)nc2ccccc12)c1ccccc1 (stereo not given) do in these assays?
CHT allo act: inactive; procasp7 counter: 3; CHT inh: inactive; proCasp3 act: 4

What do the screens show for `O=C1CC(N2CCN(c3ccc(O)cc3)CC2)C(=O)N1Cc1cccs1` (stereo not given)?
CHT allo act: inactive; procasp7 counter: -29; CHT inh: inactive; proCasp3 act: -29

Results for O=C(CCc1ccccc1)NCC(c1ccco1)N1CCc2ccccc21 (stereo not given) ?
CHT allo act: 7.5*; procasp7 counter: 7; CHT inh: inactive; proCasp3 act: -7; CHT act confirm: 14*; HEK293 MP dye: inactive

Results for CCN(CC(=O)NCc1ccncc1)S(=O)(=O)c1ccc(OC)cc1 ?
CHT allo act: inactive; procasp7 counter: 5; CHT inh: inactive; proCasp3 act: 4

How did c1ccc(-c2cn(-c3ccccc3)c3[n+]2CCCS3)cc1 do in these assays?
CHT allo act: inactive; procasp7 counter: 2; CHT inh: inactive; proCasp3 act: 12

What do the screens show for `Cc1cc(C)c2ccc(N)nc2c1O`?
CHT allo act: inactive; procasp7 counter: 2; CHT inh: inactive; proCasp3 act: -4; CHT act confirm: 42*; HEK293 MP dye: -53*

Results for CN1CCN(CC(=O)Nc2cc(N(C)C)nc3ccccc23)CC1 ?
CHT allo act: inactive; procasp7 counter: 13; CHT inh: inactive; proCasp3 act: -2; CHT act confirm: 38*; HEK293 MP dye: -40*

Results for CN(C1CCCCC1)S(=O)(=O)c1ccc2c(c1)c(=O)c(C(=O)NCCN1CCCC1)cn2C ?
CHT allo act: inactive; procasp7 counter: 5; CHT inh: inactive; proCasp3 act: 0; CHT act confirm: 40*; HEK293 MP dye: -37*

How did Cc1sc2c(=O)n3c(nc2c1C(=O)NCCCN1CCOCC1)CCCCC3 do in these assays?
CHT allo act: 6.9*; procasp7 counter: 4; CHT inh: inactive; proCasp3 act: 3; CHT act confirm: 51*; HEK293 MP dye: -40*

What do the screens show for `CCOC(=O)c1c[nH]c2c(Cl)ccc(Cl)c2c1=O`?
CHT allo act: 7.2*; procasp7 counter: 5; CHT inh: inactive; proCasp3 act: -2; CHT act confirm: 69*; HEK293 MP dye: -64*

Results for COc1cccc(C2=CC(c3ccc(N(C)C)cc3)n3nnnc3N2)c1 (stereo not given) ?
CHT allo act: inactive; procasp7 counter: -31; CHT inh: inactive; proCasp3 act: -16

What do the screens show for `Cc1ccc(C(=O)NCC(c2ccco2)N2CCc3ccccc32)cc1` (stereo not given)?
CHT allo act: inactive; procasp7 counter: -8; CHT inh: inactive; proCasp3 act: 1

How did Cc1csc(=O)n1CC(=O)Nc1nc2ccccc2s1 do in these assays?
procasp7 counter: 5; proCasp3 act: -5

Results for COc1ccc(/C=C/C(=O)NC(C)CCc2ccccc2)cc1 (stereo not given) ?
CHT allo act: inactive; procasp7 counter: -2; CHT inh: inactive; proCasp3 act: 3; CHT act confirm: 35*; HEK293 MP dye: inactive

Results for Cc1ccc2c(c1)c1c3n2CCN(CC(O)CNC(C)C)C3CCC1 (stereo not given) ?
CHT allo act: inactive; procasp7 counter: -3; CHT inh: inactive; proCasp3 act: -2; CHT act confirm: 17*; HEK293 MP dye: -31*

Results for Cc1ccc(Cn2c(SCCN3CCOCC3)nc3c2c(=O)n(C)c(=O)n3C)cc1 ?
CHT allo act: inactive; procasp7 counter: 9; CHT inh: inactive; proCasp3 act: 3

How did CCCCN(CCCC)CCNC(=O)CSCc1ccc(C)cc1 do in these assays?
CHT allo act: inactive; procasp7 counter: -6; CHT inh: inactive; proCasp3 act: -9; CHT act confirm: 35*; HEK293 MP dye: inactive

Results for NCCCC[C@H]1CN=C(N)N1CCCCC1CCCCC1 ?
CHT allo act: 11*; procasp7 counter: 12; CHT inh: inactive; proCasp3 act: 3; CHT act confirm: 47*; HEK293 MP dye: -51*

What do the screens show for `N=c1c2c(n(Cc3ccccc3)c3c1CCC3)CCC2`?
CHT allo act: inactive; procasp7 counter: -1; CHT inh: inactive; proCasp3 act: 11

How did CCN(CC(=O)Nc1c(F)cccc1F)C(=O)CCCc1cccs1 do in these assays?
procasp7 counter: 12; proCasp3 act: 10

Results for CCOC(=O)CSc1ccc2nnc(-c3cccs3)n2n1 ?
CHT allo act: inactive; procasp7 counter: 0; CHT inh: inactive; proCasp3 act: -4

What do the screens show for `CC1(C)Cc2c(sc3nc(NCCN4CCOCC4)n4ncnc4c23)CO1`?
CHT allo act: 6.5*; procasp7 counter: 2; CHT inh: inactive; proCasp3 act: -2; CHT act confirm: 62*; HEK293 MP dye: -62*

What do the screens show for `Cc1ccc(S(=O)(=O)Nc2ccc(C(=O)NCCCN3CCOCC3)cc2)cc1[N+](=O)[O-]`?
CHT allo act: inactive; procasp7 counter: 1; CHT inh: inactive; proCasp3 act: -2; CHT act confirm: 16*; HEK293 MP dye: inactive
